# PHOSPHO1 block: blocks human PHOSPHO1 phosphatase activity; recombinant PHOSPHO1, absorbance phosphatase assay; inhibition, % at 13.3 µM; actives 1.1% (n = 290,000); AID 1565; in the data active = inhibition above about 60%
# Target sequence (Q8TCT1 whole entry, looked up): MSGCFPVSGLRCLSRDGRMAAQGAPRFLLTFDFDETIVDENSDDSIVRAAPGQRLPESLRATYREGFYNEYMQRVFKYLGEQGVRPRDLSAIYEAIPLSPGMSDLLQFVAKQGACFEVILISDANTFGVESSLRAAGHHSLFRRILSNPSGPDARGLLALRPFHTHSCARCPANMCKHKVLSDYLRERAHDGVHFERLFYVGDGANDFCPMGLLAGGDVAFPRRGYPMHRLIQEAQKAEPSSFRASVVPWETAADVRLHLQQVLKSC
# HSF1 inh: HSF1 inhibition; NIH3T3-HGL HSE-luciferase, MG132-induced, luminescence 8 h; active compounds read low; actives 0.77% (n = 300,000); activity change, negative = inhibition, % at 7.5 µM (by protocol);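 active = more than half of replicate wells show activity change below -50%, luminescence cut by over half; inconclusive = some wells, but at most half, below -50%; inactive = no replicate well below -50%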;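 note: luciferase reports HSF-1 transcriptional activity via heat shock element; 0% = median of DMSO wells and -100% = zero luminescence signal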
# HCV core dimer: HCV core protein dimerization inhibition; TR-FRET GST/Flag-core106 dimerization, 1536-well; inhibition, % at 5 µM; actives 0.33% (n = 300,000);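 active = inhibition above the mean of all tested compounds plus 3 SD, set per screening campaign, cut at about 45% in these data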
#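 test system = GST/Flag-tagged HCV core106 proteins | probe or stimulus = Eu donor and XL665 acceptor anti-tag antibodies | times = compound-protein-antibody incubation 4 h at 22.5 °C | signal = TR-FRET, excitation 340 nm, emission 617 and 671 nm | measure = percent inhibition of core106 dimerization signal | controls = wells lacking GST-core106 and wells with excess unlabelled core106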
# AI-2 QS mod: modulators of Vibrio harveyi AI-2 quorum sensing system | Vibrio harveyi JMH597 AI-2 luminescence/OD600 ratio, 9 h; active compounds read low; strain lacks LuxN and CqsS sensors; 0 = neutral-control median | activity change, % at 7.5 µM | actives 0.4% (n = 300,000) | AID 2094; in the data active = activity change below about -75%, passing the limit was not always enough; inconclusive = no clear call, values can overlap the other calls;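 note: luminescence divided by OD600 gain over 9 h not by final OD600 alone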
# HSF-1 act: increases HSF-1 driven luciferase reporter signal | activation, % at 9 µM | actives 1.7% (n = 300,000) | AID 504408 | NIH3T3-HGL HSF-1 luciferase reporter, MG132, 8 h; 100% = twice DMSO control signal;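 active = mean replicate activation of at least 50% with a set share of replicates each reaching 50%; inconclusive = only one of those two conditions met; inactive = mean below 50% and too few replicates reaching it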;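 note: 0% = median of the neutral control wells and 100% = twice that signal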
# ALR H2O2 inh: human ALR oxidase inhibition via reduced H2O2 | purified ALR, DTT oxidation, H2O2 HRP-luminol luminescence | inhibition, % (concentration not given with the values) | P55789 | actives 3.8% (n = 290,000);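 active = mean replicate inhibition above about 79%, with every replicate also reaching it, limit read from the data; inconclusive = only one of the two criteria met; inactive = mean below limit and not every replicate reaching it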
# Target sequence (P55789 whole entry, looked up): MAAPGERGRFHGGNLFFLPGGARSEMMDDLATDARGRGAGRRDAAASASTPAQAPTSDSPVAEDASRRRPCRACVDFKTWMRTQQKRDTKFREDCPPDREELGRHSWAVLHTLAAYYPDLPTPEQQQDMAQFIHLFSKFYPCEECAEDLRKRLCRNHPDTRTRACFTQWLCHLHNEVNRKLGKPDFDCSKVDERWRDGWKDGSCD
# * marks the source's active call; other numbers are inactive results; ? = inconclusive; . = not tested or not shown. Rows were chosen to be rich in hits. Some 6.8% of all compounds tested hit in one or more screens of this group.
SMILES,PHOSPHO1 block,HSF1 inh,HCV core dimer,AI-2 QS mod,HSF-1 act,ALR H2O2 inh
O=C(N/N=C/c1c(O)n(Cc2ccccc2)c(=O)[nH]c1=O)c1ccccc1O,3.5,-5.3,0.0,19.0,-12.2,55.6
S=C1CN=C(c2ccccc2)c2cc(Cl)ccc2N1,-1.9,32.3,-1.5,10.7,65.0*,9.6
CC(C)c1ccc(NC(=O)CCNC(=O)N2C[C@H]3C[C@@H](C2)c2cccc(=O)n2C3)cc1,33.8,-1.9,-2.7,9.9,14.2,-2.5
C[CH2][Hg][S]c1ccccc1C(=O)O,.,.,-7.5,.,.,10.7
C[C@@H]1CCC2[C@@H](C)C(=O)O[C@@H]3OC4(C)CCC1[C@@]23OO4 (stereo partly drawn),.,.,.,.,.,-3.1
Cc1cc(C)cc(N2C(=O)NC(=O)/C(=C\c3cccn3-c3ccccc3)C2=O)c1,-14.7,2.3,-0.3,2.1,17.8,51.2
CCOc1cccc(CNCCc2c(C)[nH]c3ccc(OC(F)(F)F)cc23)c1O,32.6,-1.2,-6.9,9.3,4.8,9.6
CCC12C=CCN3CCC4(c5cc(Br)c(OC)cc5N(C)C4C(O)(C(=O)OC)C1OC(C)=O)C32 (stereo not drawn),34.3,9.2,3.1,13.1,20.8,84.7*
N#CCCn1cc(C(=O)Nc2ccc(F)cc2)c(-c2ccc([N+](=O)[O-])cc2)n1,29.2,-0.7,-2.9,23.3,7.2,-6.1
NC(=S)c1cn(C2OC(CO)C(O)C2O)c2ncnc(N)c12 (stereo not drawn),-102.6,-67.3*,5.0,17.1,-71.2,36.6
CN/C=C(/Cl)P(=O)(OC(C)C)OC(C)C,.,6.5,13.4,16.6,16.2,-0.8
CSc1ccc(C(=O)C2CCCN(CCCn3cccn3)C2)cc1 (stereo not drawn),26.9,-2.9,1.3,5.7,-18.3,1.4
COc1ccc(N2C(=O)NC(=O)/C(=C\c3ccc([N+](=O)[O-])s3)C2=O)cc1,-93.5,12.5,1.8,?,27.3,7.3
CC(=O)OC1CC[C@]2(C#N)[C@H]3CC[C@]4(C)[C@H](C5C=CC(=O)O5)CCC4(O)C3CCC2(O)C1 (stereo partly drawn),9.8,-3.8,-1.6,10.6,6.2,-1.8
COC(=O)C1=C(c2cccc(NC(C)=O)c2)C[C@@H]2CC[C@H]1N2C,.,.,.,.,.,-0.4
O=C(O)C12C3CCCC1C32c1ccccc1 (stereo not drawn),6.6,0.9,0.6,36.7,-2.5,99.4*
COc1ccc(N2C(=O)NC(=O)/C(=C/c3ccc([N+](=O)[O-])s3)C2=O)cc1,-10.5,20.8,1.3,?,64.3*,40.5
Cn1c2ccccc2c2cnn(CC(=O)N3CCC4(CC3)OCCO4)c(=O)c21,4.6,-56.1*,-3.2,22.1,-63.9,.
CC1=NCCc2c1[nH]c1cc(O)ccc21,.,.,-1.1,.,.,98.8*
C/C1=C\[C@@H](C)C/C=C/[C@H]2[C@@H]3O[C@]3(C)[C@@H](C)[C@H]3[C@H](Cc4c[nH]c5ccccc45)NC(=O)[C@]32C(=O)/C=C/C(=O)[C@@H]1O,-24.1,90.6,-0.3,30.6,110.7*,1.2
OCC1CO1 (stereo not drawn),.,.,.,.,.,7.2
CCOc1cc2c(cc1OCC)-n1cccc1C(c1ccccc1F)NC2 (stereo not drawn),47.9,3.9,3.4,48.7,-3.0,-29.9
O=C(Cc1ccccc1)OCC(=O)c1ccc(F)cc1,.,.,.,.,.,-1.8
COc1cc(C(O)CNC(C)C)cc(F)c1OC (stereo not drawn),.,2.3,0.9,25.3,-4.9,0.5
O=c1[nH]c(=S)n(CCC2=CCCCC2)c(O)c1/C=N/Nc1ccccc1,-163.1,-3.5,4.8,26.1,2.2,97.0*
SMILES,PHOSPHO1 block,HSF1 inh,HCV core dimer,AI-2 QS mod,HSF-1 act,ALR H2O2 inh
O=C1NC(=O)N(c2ccccc2F)C(=O)/C1=C/c1ccc(Sc2nc3ccccc3[nH]2)o1,-38.2,.,5.2,.,.,97.6*
O=C(NC1CCCCC1)Oc1cc2oc(=O)sc2cc1Cl,27.4,1.6,-7.7,-34.8,-6.2,92.3*
COC(=O)C1=C(c2ccc(OC(F)(F)F)cc2)C[C@@H]2CC[C@H]1N2C(=O)NCCOc1ccc(OC)cc1,.,.,.,.,.,-0.8
CN1Cc2cccnc2N(C)Cc2cc(Cl)ccc21,-9.8,-0.8,3.4,-0.9,-6.1,98.8*
Cn1cccc1/C=C1/C(=O)NC(=O)N(C(C)(C)C)C1=O,28.3,-4.1,-3.1,4.2,-5.8,20.5
N#CCCn1cc(C(=O)Nc2ccc([N+](=O)[O-])cc2)c(-c2ccccc2)n1,34.7,-71.1*,-4.8,7.5,-77.7,.
C=CCn1c(O)c(C(C)=NCc2ccco2)c(=O)[nH]c1=O,5.0,9.4,0.5,16.9,12.7,-0.8
COc1ccc(SCC2CN(C)CCC2c2ccc(F)cc2)cc1 (stereo not drawn),.,34.0,-4.7,17.1,67.0*,1.9
COc1cc(O)cc2c1C(=O)OC(C)CCCC(=O)CCC/C=C\2 (stereo not drawn),20.0,65.3,4.7,19.2,107.2*,3.2
COc1ccc(-n2c(C)nc3ccccc3c2=O)c([N+](=O)[O-])c1,18.5,-6.1,-1.0,0.3,4.1,-6.4
COC(=O)C1=C(c2cccc(C#N)c2)C[C@@H]2CC[C@H]1N2C(=O)NC1CC1,.,.,.,.,.,-2.5
Cc1cc(C)cc(N2C(=O)NC(=O)/C(=C\c3cccn3-c3ccc(Cl)cc3)C2=O)c1,30.0,4.4,11.2,26.8,8.8,97.8*
O=C1C(Cl)=CC(=Nc2ccc(O)cc2)C=C1Cl,.,.,.,.,.,99.0*
CN(C)c1ccc(/C=C2/C(=O)NC(=O)N(Cc3ccco3)C2=O)cc1,-1.3,0.5,4.4,14.3,-8.1,19.5
Nc1ncnc2c1ccn2[C@@H]1O[C@H](CO)[C@@H](O)[C@H]1O,.,-79.0*,0.2,16.5,-80.3,-37.1
C=CCN1C(=O)/C(=C/c2cccs2)C(=O)NC1=S,4.4,-6.2,0.6,27.2,24.4,96.3*
O=C(N/N=C/c1c(O)n(Cc2ccc(F)cc2)c(=O)[nH]c1=O)c1ccccc1O,-11.4,-7.6,1.9,22.4,4.5,97.0*
Cc1cccc(-n2c(C)nc3ccc(Cl)cc3c2=O)c1,31.6,0.4,9.3,11.0,-1.0,2.5
COC(=O)C1=C(c2ccc(F)cc2OCc2ccccc2)C[C@@H]2CC[C@H]1N2C(=O)NCc1cccc(C(F)(F)F)c1,.,.,.,.,.,2.4
OC(CNCCc1c[nH]c2ccccc12)c1ccccc1 (stereo not drawn),23.9,-2.1,9.1,.,-5.0,-4.0
COc1ccc2c3c([nH]c2c1)C(C)=NCC3,3.5,-9.2,-11.5,22.3,-16.3,12.6
COc1cccc(NP2(=O)OCC(C)([N+](=O)[O-])CO2)c1 (stereo not drawn),.,-6.9,.,.,-6.9,.
CCOc1cc2c(cc1OCC)-n1cccc1C(c1cccc(OCC)c1O)NC2 (stereo not drawn),25.7,29.0,-8.2,0.3,51.1*,.
O=C1NC(=S)NC(=O)C1=Cc1ccc2c(c1)CCN2CCCCl,-25.2,-0.4,65.1*,-36.1,14.2,.
C[N+]12CCC(CC1)C(C#N)(N1CCOCC1)C2 (stereo not drawn),100.9*,-1.7,-4.0,21.5,2.1,-4.5
